Test results reported in ChEMBL document CHEMBL1148736, “N-Acylthiadiazolines, a new class of liver X receptor agonists with selectivity for LXRbeta” (J Med Chem, 2007).
Active and inactive are the calls of the source. The rule behind the calls is not given here.

What was measured:
[1] = AUC in C57BL/6 mouse at 5 mg/kg, iv; type: ADME, organism-based; parameters: dose 5 mg/kg, route intravenous; conditions: plasma
In short: (§1)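 Mouse PK study, IV and PO; compound formulated at 2.5 mg/mL in PEG300/Tween 80 (4:1). IV dose 5 mpk (AUC, Cmax, clearance, Vss); oral dose 20 mpk (AUC, Cmax, bioavailability, t1/2).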

[2] = AUC in C57BL/6 mouse at 20 mg/kg, po; type: ADME, organism-based; parameters: dose 20 mg/kg, route oral; conditions: plasma; in short: as §1
[3] = target: T1, Oxysterols receptor LXR-beta (Homo sapiens) (UniProt P55055); assay: Displacement of [3H]T-0901317 from GAL-linked human LXRbeta expressed in THP1 cells at 20 uM by SPA relative to GW-3965; type: cell-based; conditions: THP-1
T1 sequence (whole entry): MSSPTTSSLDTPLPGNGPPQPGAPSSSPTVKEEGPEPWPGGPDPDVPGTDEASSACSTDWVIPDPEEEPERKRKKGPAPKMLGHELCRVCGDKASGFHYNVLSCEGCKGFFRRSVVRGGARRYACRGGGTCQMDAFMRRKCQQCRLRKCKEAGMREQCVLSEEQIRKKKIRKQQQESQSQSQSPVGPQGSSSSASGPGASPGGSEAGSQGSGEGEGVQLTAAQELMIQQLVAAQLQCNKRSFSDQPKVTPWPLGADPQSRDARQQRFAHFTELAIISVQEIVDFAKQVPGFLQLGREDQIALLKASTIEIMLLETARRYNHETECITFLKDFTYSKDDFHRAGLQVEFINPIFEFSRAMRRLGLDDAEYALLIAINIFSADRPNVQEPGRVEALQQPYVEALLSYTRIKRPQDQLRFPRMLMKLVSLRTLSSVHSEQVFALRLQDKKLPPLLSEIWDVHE
In short: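 Scintillation proximity displacement with His-tagged hLXRα or hLXRβ LBD (200 ng/well) and 30 nM [3H]T0901317. Beads 0.2 mg/well in phosphate buffer with EDTA, NaCl, DTT, CHAPS, 10% glycerol. 12-point curves from 20 µM; shaken 3 h at room temperature. No-competitor wells = 100% binding; nonspecific binding without protein. Efficacy = maximal displacement relative to reference dual agonist.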

[4] = target: T2, Oxysterols receptor LXR-alpha (Homo sapiens, UniProt Q13133); assay: Agonist activity at GAL-linked human LXRalpha expressed in THP1 cells assessed as stimulation of coactivator recruitment by FRET assay; type: functional
T2 sequence (Q13133 whole entry): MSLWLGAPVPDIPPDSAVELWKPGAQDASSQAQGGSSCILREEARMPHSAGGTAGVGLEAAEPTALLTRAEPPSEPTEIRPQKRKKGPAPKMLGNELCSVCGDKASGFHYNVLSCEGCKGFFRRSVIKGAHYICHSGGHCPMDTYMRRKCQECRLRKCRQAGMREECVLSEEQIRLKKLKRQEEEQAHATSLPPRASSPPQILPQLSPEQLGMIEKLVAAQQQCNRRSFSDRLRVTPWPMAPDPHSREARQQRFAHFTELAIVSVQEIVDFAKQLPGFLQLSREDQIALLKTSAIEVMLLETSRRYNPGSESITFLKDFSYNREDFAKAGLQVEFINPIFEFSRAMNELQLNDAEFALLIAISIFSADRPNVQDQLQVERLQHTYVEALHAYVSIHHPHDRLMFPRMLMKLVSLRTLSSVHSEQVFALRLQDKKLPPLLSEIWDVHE
In short: (§2)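 Cell-free TR-FRET coactivator recruitment: 20 nM His-tagged hLXRα or hLXRβ, 300 nM biotinylated SRC-1 peptide, Eu-anti-His antibody, APC-streptavidin. 12-point curves from 20 µM; 1 h at 37 °C. Duplicate. %E = maximal coactivator recruitment relative to reference dual agonist in same experiment.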

[5] = target: T1, Oxysterols receptor LXR-beta (Homo sapiens); assay: Agonist activity at GAL-linked human LXRbeta expressed in THP1 cells assessed as stimulation of co-activator recruitment by FRET assay relative to GW-3965; type: functional; in short: as §2
THP-1 = assay: Increase in ABCA1 gene expression in THP1 cells at 10 uM relative to GW-3965; type: functional, Homo sapiens
In short: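 THP-1 cells differentiated with 40 ng/mL PMA for 1 day, then switched to RPMI with 2% lipoprotein-deficient FBS. Compound added 6 h later at 1 or 10 µM in DMSO, incubated 24 h. ABCA1 mRNA by one-step TaqMan qRT-PCR, triplicate, multiplexed with 36B4; fold induction vs DMSO, expressed relative to reference dual agonist.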

HepG2 = assay: Increase in FAS gene expression in HepG2 cells at 1 uM relative to GW-3965; type: functional, Homo sapiens
Macrophage [6] = assay: Induction of ABCA1 gene expression in LXRbeta deficient mouse macrophages; type: functional, cell-based
In short: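 Thioglycollate-elicited peritoneal macrophages from LXR-null mice, plated 24 h. Treated as for THP-1 without PMA: 2% lipoprotein-deficient serum medium, compound in DMSO for 24 h. ABCA1 mRNA by TaqMan qRT-PCR with 36B4 control, fold vs DMSO. Two concentrations used.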

Macrophage [7] = assay: Induction of APO-AI-dependent cholesterol efflux in mouse macrophages; type: functional, cell-based
In short: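 Peritoneal macrophages labelled 24 h with [3H]cholesterol (1.0 µCi/mL) plus ACAT inhibitor 58-035 (2 µg/mL), with compound. Then 2–4 h equilibration in label-free medium with compound. Efflux for 4 h into DMEM/0.2% BSA with or without apoAI (15 µg/mL). apoAI-dependent efflux = medium radioactivity as % of total cell plus medium. Triplicate.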

[8] = target: T3, Oxysterols receptor LXR-alpha (Homo sapiens) (UniProt Q13133); assay: Activity at human LXRalpha by Gal4 transactivation assay relative to GW-3965
T3 sequence (whole entry): T2 sequence (Q13133 whole entry)
In short: (§3)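 GAL4 DBD fused to hLXRα or hLXRβ LBD in pcDNA3, co-transfected into HepG2 with luciferase reporter. Cells in DMEM with 10% lipoprotein-deficient FBS, 7.5 µM lovastatin, 100 µM mevalonic acid. Ligand added 24 h post-transfection as 11-point curves from 10 µM; luciferase read after 16 h. Run in quadruplicate. %E = max fold induction vs max fold induction of reference dual agonist in same experiment.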

[9] = target: T1, Oxysterols receptor LXR-beta (Homo sapiens); assay: Activity at human LXRbeta by Gal4 transactivation assay relative to GW-3965; in short: as §3
[10] = target: T4, Vitamin D3 receptor (Homo sapiens) (UniProt P11473); assay: Activity at VDR by cell based assay; type: functional
T4 sequence (whole entry): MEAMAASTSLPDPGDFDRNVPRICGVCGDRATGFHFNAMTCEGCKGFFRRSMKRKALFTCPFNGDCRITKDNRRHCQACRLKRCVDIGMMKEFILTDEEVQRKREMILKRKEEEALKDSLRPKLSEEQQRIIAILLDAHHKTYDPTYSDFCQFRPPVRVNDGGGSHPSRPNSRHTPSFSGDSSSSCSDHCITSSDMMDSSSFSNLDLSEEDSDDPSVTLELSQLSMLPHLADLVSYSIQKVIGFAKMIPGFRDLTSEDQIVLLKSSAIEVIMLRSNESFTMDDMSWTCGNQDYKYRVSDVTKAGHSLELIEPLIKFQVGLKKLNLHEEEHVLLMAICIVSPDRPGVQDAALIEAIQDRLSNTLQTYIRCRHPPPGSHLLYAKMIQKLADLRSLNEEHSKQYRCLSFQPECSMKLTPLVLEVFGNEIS

[11] = Cmax in C57BL/6 mouse at 20 mg/kg, po; type: ADME, organism-based; parameters: dose 20 mg/kg, route oral; conditions: in vivo; in short: as §1

AUC [1]: 7140 ng·h/mL
AUC [2]: 7920 ng·h/mL
Efficacy [3]: 100%
EC50 [4]: 2300 nM
Efficacy [5]: 99%
Efficacy [8]: 19%
Efficacy [9]: 82%
Activity [10]: inactive
Cmax [11]: 4.9 µM
SMILES: COc1cccc(C2SC(c3ccc(Cl)cc3)=NN2C(=O)c2c(F)cc(F)cc2F)c1OC (racemic)
Activity (THP-1): 59%
Activity (HepG2): 10%
Activity (Macrophage [6]): Active
Activity (Macrophage [7]): Active
